The test system of one assay is A498. Nature of the assay: Cytotoxicity against human A498 cells. The class given is functional, cell-based. The method, boiled down:
(§1)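 Tested in vitro in the NCI 60 human tumour cell-line panel, with the screen run at the National Cancer Institute. Growth inhibition was read for each line and reported as IC50 in µg/mL.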

The next assay has as its system ACHN. As to the kind of experiment: Cytotoxicity against human ACHN cells. The class given is functional, cell-based. The method, boiled down:
as §1

A further assay deals with CAKI-1. Nature of the assay: Cytotoxicity against human Caki1 cells. The class given is functional, cell-based. Put shortly:
as §1

Assay [1] relates to Mycobacterium tuberculosis. Nature of the assay: Antitubercular activity against Mycobacterium tuberculosis H37Rv assessed as inhibition of microbial growth at 6.25 ug/mL. Format: functional.
Another assay has as its system TK-10. Nature of the assay: Cytotoxicity against human TK10 cells. Format: functional, cell-based. The method, boiled down: as §1
For the next assay, the system named is NCI-H322M. As to the kind of experiment: Cytotoxicity against human NCI-H322M cells. The class given is functional, cell-based. The method, boiled down:
as §1

A further assay deals with MOLT-4. Nature of the assay: Cytotoxicity against human MOLT4 cells. The class given is functional, cell-based. Put shortly:
as §1

In a further assay the test system is SR. Nature of the assay: Cytotoxicity against human SR cells. The class given is functional, cell-based. The method, boiled down: as §1

This note sets out measurements from ChEMBL document CHEMBL1150625, “New terpenoid constituents from Eunicea pinta” (J Nat Prod, 2002).

≈ marks a conversion by molar mass, not a printed value. Calls of active or inactive are those of the source. The rule behind the calls is not given here.

Regarding `C=C[C@H]1CC[C@H]2[C@@H]3CC=C4C[C@@H](O[C@@H]5OC[C@@H](O)[C@H](O)[C@H]5O)CC[C@]4(C)[C@H]3CC[C@]12C`, the half-inhibitory concentration (IC50) with A498 was found to be 4.2 µg/mL (≈ 9.71 µM); with ACHN it was 2.8 µg/mL (≈ 6.47 µM); with CAKI-1 it was 6.6 µg/mL (≈ 15.3 µM). For the same compound, the inhibition at 6.25 µg/mL in assay [1] worked out at 52%.

With `C=C1C(=O)OC2C(=O)[C@H](C)CCC/C(C)=C/CC[C@@]3(C)O[C@@H]3C[C@@H]12` (stereo not given in full), in assay [1], the inhibition result was “inactive”.

With `C=C1C(=O)O[C@H]2C(=O)[C@H](C)CCC/C(C)=C/CC[C@@]3(C)O[C@@H]3C[C@@H]12`, the concentration for half-maximal inhibition (IC50) in the assay with TK-10 amounted to 0.13 µg/mL (≈ 0.391 µM); in the assay on NCI-H322M it was 0.9 µg/mL (≈ 2.71 µM).

For `C=C1C(=O)O[C@H]2C(=O)[C@H](C)CCC[C@](C)(OO)/C=C/C[C@@]3(C)O[C@@H]3C[C@@H]12` [UPROLIDE H], the IC50 in the assay on MOLT-4 stood at 0.01 µg/mL (≈ 0.0274 µM); in the assay on SR, 0.07 µg/mL (≈ 0.192 µM). Also, the inhibition result in assay [1] was “inactive”.

In general, IC50 refers to the point on the concentration scale where inhibition reaches its midpoint. The inhibition is the drop in the measured response relative to a control, in per cent.
